# Assay results published in ChEMBL document CHEMBL1156931, “Discovery of novel fibroblast growth factor receptor 1 kinase inhibitors by structure-based virtual screening” (J Med Chem, 2010).
# Biological target: T1, Insulin receptor (Homo sapiens, UniProt P06213)
# Conditions: not given; call rule not given here
# T1 sequence (P06213 28-758 limits assumed): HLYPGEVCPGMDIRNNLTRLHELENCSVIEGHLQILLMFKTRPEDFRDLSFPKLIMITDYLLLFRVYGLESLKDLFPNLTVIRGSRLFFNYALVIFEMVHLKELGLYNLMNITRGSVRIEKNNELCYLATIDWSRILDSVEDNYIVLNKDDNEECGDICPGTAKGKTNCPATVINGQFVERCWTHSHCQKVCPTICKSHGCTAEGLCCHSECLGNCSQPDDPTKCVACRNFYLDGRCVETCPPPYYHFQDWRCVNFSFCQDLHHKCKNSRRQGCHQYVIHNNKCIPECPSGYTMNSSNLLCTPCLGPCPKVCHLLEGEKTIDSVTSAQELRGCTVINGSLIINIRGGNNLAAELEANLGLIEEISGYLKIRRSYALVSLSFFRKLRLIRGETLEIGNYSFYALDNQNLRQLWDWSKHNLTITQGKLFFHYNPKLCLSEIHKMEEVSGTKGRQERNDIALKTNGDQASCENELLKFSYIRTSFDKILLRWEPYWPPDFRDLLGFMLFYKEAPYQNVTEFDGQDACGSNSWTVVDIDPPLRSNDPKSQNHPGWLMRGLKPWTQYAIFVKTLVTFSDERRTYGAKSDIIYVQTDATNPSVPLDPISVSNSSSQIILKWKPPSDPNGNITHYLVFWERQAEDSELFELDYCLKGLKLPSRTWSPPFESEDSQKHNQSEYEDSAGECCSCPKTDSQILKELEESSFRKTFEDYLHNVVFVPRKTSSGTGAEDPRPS
# T1 sequence (P06213 763-1382 limits assumed): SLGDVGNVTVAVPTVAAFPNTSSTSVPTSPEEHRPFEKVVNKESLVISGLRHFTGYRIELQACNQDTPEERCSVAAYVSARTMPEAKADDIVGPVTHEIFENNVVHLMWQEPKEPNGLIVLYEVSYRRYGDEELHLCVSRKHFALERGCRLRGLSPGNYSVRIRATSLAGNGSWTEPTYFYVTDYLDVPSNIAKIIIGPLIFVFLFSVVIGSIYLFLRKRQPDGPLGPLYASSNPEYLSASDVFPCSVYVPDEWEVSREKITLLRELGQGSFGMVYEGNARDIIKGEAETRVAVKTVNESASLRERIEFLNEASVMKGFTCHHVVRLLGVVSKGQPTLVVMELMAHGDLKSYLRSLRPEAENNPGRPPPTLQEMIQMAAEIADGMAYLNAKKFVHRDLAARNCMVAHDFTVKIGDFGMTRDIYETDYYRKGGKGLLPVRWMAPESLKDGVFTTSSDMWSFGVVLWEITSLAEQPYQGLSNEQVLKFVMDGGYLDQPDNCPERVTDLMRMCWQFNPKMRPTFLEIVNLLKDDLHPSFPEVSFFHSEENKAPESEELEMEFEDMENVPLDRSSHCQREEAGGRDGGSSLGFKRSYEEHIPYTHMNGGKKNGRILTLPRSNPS
row,Structure (SMILES),IC50 [µM]
1,COc1cc(/C=C2\SC(=N)NC2=O)ccc1OCCCOc1cc(C)cc(C)c1,47

# Biological target: Fibroblast growth factor receptor 1 (Homo sapiens, UniProt P11362)
# Assay: Inhibition of FGFR1
# Conditions: not given
# Fibroblast growth factor receptor 1, sequence (P11362 whole entry): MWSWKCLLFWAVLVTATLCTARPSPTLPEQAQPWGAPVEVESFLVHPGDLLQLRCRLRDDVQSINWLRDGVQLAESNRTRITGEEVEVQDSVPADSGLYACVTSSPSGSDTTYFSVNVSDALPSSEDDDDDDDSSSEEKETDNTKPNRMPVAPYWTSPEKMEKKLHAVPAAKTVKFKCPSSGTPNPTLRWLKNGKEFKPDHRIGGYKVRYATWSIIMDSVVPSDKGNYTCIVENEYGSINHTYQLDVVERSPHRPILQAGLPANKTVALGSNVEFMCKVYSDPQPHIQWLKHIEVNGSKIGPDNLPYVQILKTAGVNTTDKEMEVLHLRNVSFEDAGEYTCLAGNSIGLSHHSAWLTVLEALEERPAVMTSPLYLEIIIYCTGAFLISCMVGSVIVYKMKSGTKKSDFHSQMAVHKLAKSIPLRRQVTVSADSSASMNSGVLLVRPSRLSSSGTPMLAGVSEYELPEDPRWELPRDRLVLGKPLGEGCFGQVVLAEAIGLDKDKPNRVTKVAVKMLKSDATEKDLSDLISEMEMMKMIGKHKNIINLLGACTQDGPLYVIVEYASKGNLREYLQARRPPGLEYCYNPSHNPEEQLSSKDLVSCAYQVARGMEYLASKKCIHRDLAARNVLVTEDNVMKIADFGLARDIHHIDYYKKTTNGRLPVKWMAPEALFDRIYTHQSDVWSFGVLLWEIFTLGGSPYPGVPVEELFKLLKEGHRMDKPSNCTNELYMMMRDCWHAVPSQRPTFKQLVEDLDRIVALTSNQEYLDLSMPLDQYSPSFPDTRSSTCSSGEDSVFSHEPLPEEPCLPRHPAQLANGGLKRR
row,Structure (SMILES),IC50
1,O=C(CC1NC(=O)c2ccccc21)NCc1ccco1 (stereo not given),Not Active
2,Cc1ccc2[nH]c(=O)c(-c3nc4ccc(Cl)cn4c3NCC3CCCO3)cc2c1 (stereo not given),Not Active
3,COc1ccc2cc(-c3nc4cccc(C)n4c3NC3CCCC3)c(=O)[nH]c2c1,Not Active
4,CC(=O)Nc1nc(-c2ccc(Cl)c(Cl)c2)nc2c1c(=O)oc1ccccc12,Not Active
5,O=C(CSc1nc2c(c(=O)[nH]1)C1CCCCC1S2)NCc1ccco1 (stereo not given),Not Active
6,COc1cc(/C=C2\NC(=S)NC2=O)ccc1OCCCOc1ccccc1Cl,Not Active
7,CC(C)C(=O)Nc1nc2c(c3c1c(=O)oc1ccccc13)CCCC2,Not Active
8,CCc1ccc(OCCCOc2ccc(/C=C3\SC(=O)NC3=O)cc2)cc1,Not Active
9,COc1cc(/C=C2\NC(=S)NC2=O)ccc1OCCCOc1cccc(C)c1,Not Active
10,COc1ccc(-c2nc(=O)c3c4c(sc3[nH]2)CC(C)CC4)cc1OC (stereo not given),Not Active
11,COc1cccc(-c2nc(=O)c3c4c(sc3[nH]2)CC(C)CC4)c1 (stereo not given),Not Active
12,O=C1C(Nc2ccccc2)=CC(c2cccc([N+](=O)[O-])c2)N1c1ccccc1 (stereo not given),Not Active
13,CC(CCc1ccccc1)NC(=O)COC(=O)CC1Sc2ccccc2NC1=O (stereo not given),Not Active
14,C=C1c2ccccc2NC(=O)N1c1cccc(Cl)c1,Not Active
15,COc1cc(/C=C2\NC(=S)NC2=O)ccc1OCCCOc1ccc(Cl)cc1,Not Active
16,COc1cc(C2C=C(Nc3ccccc3)C(=O)N2c2ccccc2)ccc1O (stereo not given),Not Active
17,COc1cc(-c2nc(=O)c3c([nH]2)sc2cc(C(F)(F)F)ccc23)ccc1OCC(=O)O,Not Active
18,CC(=O)Nc1nc(-c2ccc(C(C)(C)C)cc2)nc2c1c(=O)oc1ccccc12,Not Active
19,COc1ccc2cc(C3(C)NC(=O)N(Cc4ccc(F)cc4Cl)C3=O)ccc2c1 (stereo not given),Not Active
20,CCOC(=O)CNc1ccccc1-c1nc2ccccc2[nH]c1=O,Not Active
21,Cc1ccc2[nH]c(=O)c3cc(C(=O)N4CCN(c5ccccn5)CC4)sc3c2c1,Not Active
22,COc1cc(/C=C2\NC(=S)NC2=O)ccc1OCCCOc1cc(C)cc(C)c1,Not Active
23,O=c1[nH]c2ccc(NCc3cccc(OCc4ccccc4)c3)cc2[nH]1,Not Active
24,O=C(NCc1n[nH]c(=O)c2ccccc12)c1ccc(Br)o1,Not Active
25,COc1ccc(-c2nc(NC(C)=O)c3c(=O)oc4ccc(Cl)cc4c3n2)cc1,Not Active
26,Cc1ccc(SCCNC(=O)COC(=O)Cc2n[nH]c(=O)c3ccccc23)cc1,Not Active
27,COc1cc(/C=C2\NC(=S)NC2=O)ccc1OCCCOc1cccc(Cl)c1,Not Active
28,C/C(=N\CC1CCCO1)C1C(=O)NC(=O)N(c2ccc(C)cc2)C1=O (stereo not given),Not Active
29,Cc1ccc(C2(C)NC(=O)N(Cc3ccc(F)cc3)C2=O)cc1 (stereo not given),Not Active

# Same assay, conditions: read-out: IC50
row,Structure (SMILES),IC50 [µM]
1,COc1cc(-c2nc3sc4cc(C)ccc4c3c(=O)[nH]2)ccc1OCC(=O)O,4
2,CCc1ccc2c(c1)sc1[nH]c(-c3ccc(OCC(=O)O)c(OC)c3)nc(=O)c12,5.5
3,COCc1cc(/C=C2\NC(=S)NC2=O)ccc1OCCCOc1cc(C)cc(C)c1,3300
4,COc1cc(-c2nc3sc4c(c3c(=O)[nH]2)CCC(C)C4)ccc1OCC(=O)O (stereo not given),50
5,CCOc1cc(/C=C2\NC(=S)NC2=O)ccc1OCCCOc1cc(C)cc(C)c1,250
6,COc1cc(/C=C2\SC(=N)NC2=O)ccc1OCCCOc1cc(C)cc(C)c1,23

# Biological target: Epidermal growth factor receptor (Homo sapiens, UniProt P00533)
# Sequence (P00533 whole entry): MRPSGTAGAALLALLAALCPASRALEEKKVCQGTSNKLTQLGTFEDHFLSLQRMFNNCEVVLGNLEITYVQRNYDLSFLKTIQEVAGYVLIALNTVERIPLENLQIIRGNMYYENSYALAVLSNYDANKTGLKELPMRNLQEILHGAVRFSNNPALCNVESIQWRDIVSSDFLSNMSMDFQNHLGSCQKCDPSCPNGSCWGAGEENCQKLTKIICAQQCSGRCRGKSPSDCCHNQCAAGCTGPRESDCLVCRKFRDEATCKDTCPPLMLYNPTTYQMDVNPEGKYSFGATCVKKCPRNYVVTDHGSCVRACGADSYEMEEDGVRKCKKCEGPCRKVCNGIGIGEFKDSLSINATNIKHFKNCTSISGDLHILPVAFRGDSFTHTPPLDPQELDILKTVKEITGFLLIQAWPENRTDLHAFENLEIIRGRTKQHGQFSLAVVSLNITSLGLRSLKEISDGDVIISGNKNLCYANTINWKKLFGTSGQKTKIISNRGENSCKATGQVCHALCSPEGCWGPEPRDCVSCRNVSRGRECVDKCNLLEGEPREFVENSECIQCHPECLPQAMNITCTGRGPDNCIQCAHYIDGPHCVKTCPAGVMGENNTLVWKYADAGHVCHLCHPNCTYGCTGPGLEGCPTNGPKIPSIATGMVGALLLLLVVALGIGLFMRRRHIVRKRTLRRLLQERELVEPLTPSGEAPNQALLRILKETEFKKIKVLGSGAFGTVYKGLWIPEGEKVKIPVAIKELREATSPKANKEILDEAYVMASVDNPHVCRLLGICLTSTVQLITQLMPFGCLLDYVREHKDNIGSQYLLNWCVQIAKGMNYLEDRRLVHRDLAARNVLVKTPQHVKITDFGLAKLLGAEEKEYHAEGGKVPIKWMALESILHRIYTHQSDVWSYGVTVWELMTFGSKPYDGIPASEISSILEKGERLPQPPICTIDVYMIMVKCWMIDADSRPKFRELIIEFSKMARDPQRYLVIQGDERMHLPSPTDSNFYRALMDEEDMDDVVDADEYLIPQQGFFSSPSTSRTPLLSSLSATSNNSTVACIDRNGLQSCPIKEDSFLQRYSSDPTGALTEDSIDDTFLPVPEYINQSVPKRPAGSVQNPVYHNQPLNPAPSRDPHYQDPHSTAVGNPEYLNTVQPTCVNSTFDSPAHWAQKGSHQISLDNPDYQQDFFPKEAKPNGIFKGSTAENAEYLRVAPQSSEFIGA
# Assay: Inhibition of EGFR
# Conditions: not given
# Method in brief: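 Commercially sourced EGFR enzyme was tested in an AlphaScreen format. Kinase, biotinylated peptide, ATP and inhibitor were combined across 10 wells, typically 0.01 µM to 250 µM inhibitor. Phosphorylation ran for 30 min and was stopped with EDTA. Phosphopeptide was detected with anti-phosphotyrosine acceptor beads and streptavidin donor beads.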
row,Structure (SMILES),IC50 [µM]
1,COc1cc(-c2nc(=O)c3c([nH]2)sc2ccc(C)cc23)ccc1OCC(=O)O,2.4
2,COc1cc(/C=C2\SC(=N)NC2=O)ccc1OCCCOc1cc(C)cc(C)c1,56

# Biological target: T1, Insulin receptor
# Conditions: not given
# Remark: another data set of the same source
row,Structure (SMILES),IC50
1,COc1cc(-c2nc(=O)c3c([nH]2)sc2ccc(C)cc23)ccc1OCC(=O)O,Not Active

# Biological target: Proto-oncogene tyrosine-protein kinase Src (Homo sapiens, UniProt P12931)
# Sequence (P12931 2-536 limits assumed): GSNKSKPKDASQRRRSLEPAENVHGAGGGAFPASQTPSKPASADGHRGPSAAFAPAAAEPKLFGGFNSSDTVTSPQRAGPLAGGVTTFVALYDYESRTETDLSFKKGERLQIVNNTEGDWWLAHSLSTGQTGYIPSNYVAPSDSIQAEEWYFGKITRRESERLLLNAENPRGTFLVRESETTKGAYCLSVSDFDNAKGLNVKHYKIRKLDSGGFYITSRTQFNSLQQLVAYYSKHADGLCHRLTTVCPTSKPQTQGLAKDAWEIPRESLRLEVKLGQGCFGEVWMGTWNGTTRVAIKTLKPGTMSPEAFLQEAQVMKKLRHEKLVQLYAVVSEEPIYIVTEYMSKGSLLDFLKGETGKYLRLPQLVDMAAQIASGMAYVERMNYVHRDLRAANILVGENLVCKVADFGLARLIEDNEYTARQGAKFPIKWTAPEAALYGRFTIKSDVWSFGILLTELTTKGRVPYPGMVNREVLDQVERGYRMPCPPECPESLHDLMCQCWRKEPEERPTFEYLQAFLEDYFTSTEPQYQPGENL
# Assay: Inhibition of SRC
# Conditions: not given
row,Structure (SMILES),IC50 [µM]
1,COc1cc(/C=C2\SC(=N)NC2=O)ccc1OCCCOc1cc(C)cc(C)c1,10
